In ChEMBL document CHEMBL4706503, “A novel pipeline of 2-(benzenesulfonamide)-N-(4-hydroxyphenyl) acetamide analgesics that lack hepatotoxicity and retain antipyresis” (Eur J Med Chem, 2020):
The source made the active and inactive calls. The calls are words filed in the database; no cut-off is given here.

Key:
[1] = Renal toxicity in CD1 mouse assessed as increase in serum creatinine level at 600 mg/kg, po measured after 12 hrs; format: organism-based; conditions: in vivo
Method in brief: (§1)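 Male CD1 mice fasted 15 h, given 600 mg/kg po, then fed ad libitum for 12 h. Whole blood taken by transcardial perfusion under 5% isoflurane, without anticoagulant, clotted 0.5 h at 25 °C, spun 1000 g 5 min at 4 °C. Serum stored at −80 °C, then assayed with commercial kits. n = 5 mice per compound; vehicle 0.9% NaCl.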

[2] = Hepatotoxicity in CD1 mouse assessed as increase in serum aspartate aminotransferase level at 600 mg/kg, po measured after 12 hrs; format: toxicity, organism-based; conditions: in vivo; method in brief: as §1
[3] = test system: Hepatocyte; experiment: Hepatotoxicity in primary human hepatocytes assessed as increase in lactate dehydrogenase release at 500 to 1000 uM measured after 3 to 12 hrs by fluorescence based analysis
[4] = Hepatotoxicity in CD1 mouse assessed as increase in serum alanine aminotransferase level at 600 mg/kg, po measured after 12 hrs; format: toxicity, organism-based; conditions: in vivo; method in brief: as §1
[5] = Hepatotoxicity in CD1 mouse assessed as increase in serum alkaline phosphatase level at 600 mg/kg, po measured after 12 hrs; format: toxicity, organism-based; conditions: in vivo; method in brief: as §1
[6] = Drug metabolism in CD1 mouse serum assessed as NAPQI formation at 600 mg/kg, po measured after 12 hrs by LC-MS/MS analysis; format: ADME, organism-based; conditions: in vivo
Method in brief: (§2)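 Male CD1 mice dosed at 600 mg/kg (ip or po). Serum extracted twice with 3 vol ethyl acetate on ice (30 min, 3000 g spin), dried under N2, redissolved in 1:1 MeOH:H2O. LC-MS/MS in positive electrospray MRM mode monitoring m/z 150.3→108.1, identity checked against spiked NAPQI standard retention time (5.1 min).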

[7] = Toxicity in CD1 mouse assessed as animal survival rate at 600 mg/kg, ip measured for every 4 hrs upto 48 hrs by Kaplan-Meier plot analysis; format: organism-based; conditions: in vivo
Method in brief: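 Male CD1 mice, four groups of n = 20, given 600 mg/kg ip or 0.9% NaCl vehicle; live animals counted every 4 h for 48 h; Kaplan-Meier survival curves plotted.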

[8] = target: CYP3A4 (Homo sapiens, UniProt P08684); experiment: Inhibition of CYP3A4 (unknown origin) in baculosomes preincubated for 20 mins followed by addition of CYP enzyme-specific substrate and NADP+ and measured after 30 mins by fluorescence based analysis relative to control
Sequence of CYP3A4 (P08684 whole entry): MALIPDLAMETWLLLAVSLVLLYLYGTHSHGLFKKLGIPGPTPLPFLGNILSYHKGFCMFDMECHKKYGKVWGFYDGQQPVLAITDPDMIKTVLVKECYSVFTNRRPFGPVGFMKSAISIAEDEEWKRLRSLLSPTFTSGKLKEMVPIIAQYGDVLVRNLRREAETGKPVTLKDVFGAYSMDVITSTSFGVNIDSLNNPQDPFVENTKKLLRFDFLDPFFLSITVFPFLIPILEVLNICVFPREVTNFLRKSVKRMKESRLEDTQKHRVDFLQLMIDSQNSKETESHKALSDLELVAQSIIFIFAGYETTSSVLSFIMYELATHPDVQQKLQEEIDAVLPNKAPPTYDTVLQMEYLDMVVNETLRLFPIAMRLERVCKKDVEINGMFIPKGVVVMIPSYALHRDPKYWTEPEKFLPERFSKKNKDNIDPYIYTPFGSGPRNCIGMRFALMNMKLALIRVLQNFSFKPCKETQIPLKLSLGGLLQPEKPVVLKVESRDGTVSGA

[9] = target: CYP2E1 (Homo sapiens, UniProt P05181); experiment: Inhibition of CYP2E1 (unknown origin) in baculosomes preincubated for 20 mins followed by addition of CYP enzyme-specific substrate and NADP+ and measured after 30 mins by fluorescence based analysis relative to control
Sequence of CYP2E1 (P05181 whole entry): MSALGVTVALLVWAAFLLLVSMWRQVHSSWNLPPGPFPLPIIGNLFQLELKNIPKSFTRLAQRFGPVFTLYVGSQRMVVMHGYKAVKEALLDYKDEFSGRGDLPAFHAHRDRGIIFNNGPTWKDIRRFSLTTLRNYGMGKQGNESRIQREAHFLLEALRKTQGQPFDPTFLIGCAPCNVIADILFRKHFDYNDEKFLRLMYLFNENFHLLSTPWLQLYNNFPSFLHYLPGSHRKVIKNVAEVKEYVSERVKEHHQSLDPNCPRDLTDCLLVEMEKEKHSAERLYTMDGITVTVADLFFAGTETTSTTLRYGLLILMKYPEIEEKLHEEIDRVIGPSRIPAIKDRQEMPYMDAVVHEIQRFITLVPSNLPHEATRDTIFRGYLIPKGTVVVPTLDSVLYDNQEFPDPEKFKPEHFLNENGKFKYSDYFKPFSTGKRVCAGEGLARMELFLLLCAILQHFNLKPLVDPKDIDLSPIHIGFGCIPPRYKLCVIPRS

[10] = Drug metabolism in CD1 mouse serum assessed as NAPQI formation at 600 mg/kg, ip measured after 12 hrs by LC-MS/MS analysis; format: ADME, organism-based; conditions: in vivo; method in brief: as §2
[11] = target: Cytochrome P450 3A4 (Homo sapiens, UniProt P08684); experiment: Inhibition of CYP3A4 (unknown origin) in baculosomes preincubated for 20 mins followed by addition of CYP enzyme-specific substrate and NADP+ and measured after 30 mins by fluorescence based analysis; format: ADME
Sequence of Cytochrome P450 3A4 (P08684 whole entry): as the sequence (P08684 whole entry) above
Method in brief: (§3)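 Vivid fluorogenic screen: each compound was premixed with CYP baculosomes and a regeneration system (glucose-6-phosphate plus G6P dehydrogenase) for 20 min at room temperature. Isozyme-specific substrate and NADP+ were then added for 30 min at room temperature. Reaction stopped with 0.5 M Tris base; metabolite fluorescence read. IC50 taken from 10-point titration curves.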

[12] = Hepatotoxicity in CD1 mouse assessed as loss of chicken wire hepatic tight junctions at 600 mg/kg, po measured after 12 hrs by ZO-1 staining based optical microscopy; format: toxicity, organism-based; conditions: in vivo
Method in brief: (§4)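 At 12 h, mice under 5% isoflurane were exsanguinated with saline and perfusion-fixed with 10% NBF; livers fixed 24 h, moved to 80% EtOH, paraffin-embedded and sectioned. Stains: H&E (100x), nitrotyrosine, ZO-1 (200x; 3D stacks at 1000x), TUNEL (200x).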

[13] = test system: Mus musculus; experiment: Antipyretic activity against Baker's yeast-induced hyperthermia model in CD1 mouse at 80 mg/kg, po at 2 hrs post-injection by thermometer based analysis; format: functional, organism-based
Method in brief: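 Male CD1 mice fasted overnight (15 h); baseline rectal temperature taken, then ip pyrogen (15% baker's yeast, 0.1 mL/kg). Rectal temperature read 4 h later; only febrile animals used, grouped by equal mean temperature. Drug or 0.9% NaCl given po at 80 mg/kg; rectal temperature recorded 2 h later; fall compared with 4 h fever value. Mean ± SEM, n = 10; one-way ANOVA with Sidak post-hoc.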

[14] = test system: Mus musculus; experiment: Analgesic activity in po dosed CD1 mouse assessed as inhibition of acetic acid-induced abdominal writhing treated with acetic acid 25 mins post drug administration and measured after 5 mins for 10 mins; format: functional; conditions: 40 min
Method in brief: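 Male CD1 mice fasted 15 h; drug suspended in 0.9% NaCl with ≤10% DMSO given po at 5, 10, 20, 40, 80 mg/kg. 0.4% acetic acid 10 mL/kg ip 25 min later; writhes counted 10 min starting 5 min after acid. Compared to vehicle; mean ± SEM, n > 15 per group; ED50 from dose-response curves.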

[15] = Hepatotoxicity in CD1 mouse assessed as increase in apoptotic nuclei at 600 mg/kg, po measured after 12 hrs by TUNEL staining; format: toxicity, organism-based; conditions: in vivo; method in brief: as §4
[16] = test system: HepaRG; experiment: Hepatotoxicity in human HepaRG cells assessed as increase in lactate dehydrogenase release at 50 to 5000 uM […]; format: toxicity, cell-based; conditions: dose 50-5000 µM
[17] = test system: HepaRG; experiment: Hepatotoxicity in human HepaRG cells assessed as decrease in GSH level at 50 to 5000 uM measured after 6 to 24 hrs by Thiol tracker violet dye based fluorescence analysis; format: toxicity, cell-based; conditions: dose lower 50 µM, time lower 6 hrs, dose upper 5000 µM, time upper 24 hrs
Method in brief: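 HepaRG cells (80% confluent, serum-starved 6–8 h) exposed to 50, 100, 1000 or 5000 μM for 6, 12 or 24 h. Medium then removed and cells rinsed with D-PBS-conditioned medium. Cells were stained 30 min with ThiolTracker Violet; fluorescence read at ex 404/em 526 nm and reported as RFU for cellular GSH.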

[18] = target: Cytochrome P450 2D6 (Homo sapiens, UniProt P10635); experiment: Inhibition of CYP2D6 (unknown origin) in baculosomes preincubated for 20 mins followed by addition of CYP enzyme-specific substrate and NADP+ and measured after 30 mins by fluorescence based analysis; format: ADME; method in brief: as §3
Sequence of Cytochrome P450 2D6 (P10635 whole entry): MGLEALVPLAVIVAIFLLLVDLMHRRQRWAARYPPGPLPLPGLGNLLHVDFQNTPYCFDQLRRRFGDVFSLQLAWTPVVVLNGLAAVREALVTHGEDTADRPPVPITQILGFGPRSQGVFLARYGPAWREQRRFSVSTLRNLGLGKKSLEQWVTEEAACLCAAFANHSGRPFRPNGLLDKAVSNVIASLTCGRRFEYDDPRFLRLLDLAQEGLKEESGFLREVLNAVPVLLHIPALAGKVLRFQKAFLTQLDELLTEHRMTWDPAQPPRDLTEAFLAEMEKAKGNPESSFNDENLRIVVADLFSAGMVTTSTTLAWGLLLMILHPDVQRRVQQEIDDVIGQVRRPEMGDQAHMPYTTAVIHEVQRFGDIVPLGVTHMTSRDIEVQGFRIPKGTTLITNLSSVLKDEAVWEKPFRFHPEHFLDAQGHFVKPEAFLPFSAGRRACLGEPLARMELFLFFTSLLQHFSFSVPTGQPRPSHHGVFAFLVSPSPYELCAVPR

[19] = Hepatotoxicity in CD1 mouse assessed as increase in nitrotyrosine formation in liver at 600 mg/kg, po measured after 12 hrs by nitrotyrosine immunostaining based optical microscopy; conditions: in vivo
[20] = test system: Rattus norvegicus; experiment: Analgesic activity in ip dosed complete freund's adjuvant-induced Sprague Dawley rat model of hyperalgesia assessed as inhibition of inflammatory pain measured after 30 mins by von Frey analgesimetric method; format: functional; conditions: 0.5 h
[21] = Hepatotoxicity in CD1 mouse assessed as liver architecture at 600 mg/kg, po measured after 12 hrs by hematoxylin and eosin staining based optical microscopy; format: toxicity, organism-based; conditions: in vivo; method in brief: as §4
[22] = Hepatotoxicity in CD1 mouse assessed as centrilobular hepatic hemorrhagic necrosis at 600 mg/kg, po measured after 12 hrs by hematoxylin and eosin staining based optical microscopy; format: toxicity, organism-based; conditions: in vivo; method in brief: as §4

| SMILES | Activity [1] | Activity [2] | Activity [3] | Activity [4] | Activity [5] | other results |
| --- | --- | --- | --- | --- | --- | --- |
| O=C(CNS(=O)(=O)c1ccccc1C(=O)NCCN1CCCC1)Nc1ccc(O)cc1 | Non-Toxic | Non-Toxic | Non-Toxic | Non-Toxic | Non-Toxic | – |
| CCCCNC(=O)c1ccccc1S(=O)(=O)NCC(=O)Nc1ccc(O)cc1 | Non-Toxic | Non-Toxic | Toxic | Non-Toxic | Non-Toxic | – |
| O=C(CNS(=O)(=O)c1ccccc1C(=O)NCc1ccccc1)Nc1ccc(O)cc1 | – | – | Toxic | – | – | – |
| NC(=O)c1ccccc1S(=O)(=O)NCC(=O)Nc1ccc(O)cc1 | – | – | Toxic | – | – | – |
| O=C(CNS(=O)(=O)c1ccccc1C(=O)NCCc1ccc(O)c(O)c1)Nc1ccc(O)cc1 | Non-Toxic | Non-Toxic | Non-Toxic | Non-Toxic | Non-Toxic | Drug metabolism [6]: Metabolite_Notdetected; survival at 48 h [7]: 100%; inhibition at 0.5 h [8]: 25%; inhibition at 0.5 h [9]: 25%; Drug metabolism [10]: Metabolite_Notdetected; IC50 [11]: 4.82 µM; Activity [12]: Non-Toxic; Activity [13]: Active; ED50 [14]: 14.7 µmol/kg; Activity [15]: Non-Toxic; Activity [16]: Non-Toxic; Activity [17]: Non-Toxic; IC50 [18]: > 10 µM; Activity [19]: Non-Toxic; ED50 [20]: 177 µmol/kg; Activity [21]: Non-Toxic |
| COc1ccc(CNC(=O)c2ccccc2S(=O)(=O)NCC(=O)Nc2ccc(O)cc2)cc1 | Non-Toxic | Non-Toxic | Toxic | Non-Toxic | Non-Toxic | – |
| Cc1ccc(CNC(=O)c2ccccc2S(=O)(=O)NCC(=O)Nc2ccc(O)cc2)cc1 | Non-Toxic | Non-Toxic | Toxic | Non-Toxic | Non-Toxic | – |
| O=C(CNS(=O)(=O)c1ccccc1C(=O)N1CCOCC1)Nc1ccc(O)cc1 | – | – | Non-Toxic | – | – | – |
| O=C(CNS(=O)(=O)c1ccccc1C(=O)NCc1cccc(Cl)c1)Nc1ccc(O)cc1 | Non-Toxic | Non-Toxic | Toxic | Non-Toxic | Non-Toxic | – |
| CC(C)NC(=O)c1ccccc1S(=O)(=O)NCC(=O)Nc1ccc(O)cc1 | – | – | Toxic | – | – | – |
| O=C(CNS(=O)(=O)c1ccccc1C(=O)NCc1ccccn1)Nc1ccc(O)cc1 | Non-Toxic | Non-Toxic | Toxic | Non-Toxic | Non-Toxic | – |
| O=C(CNS(=O)(=O)c1ccccc1C(=O)NCc1ccc(Cl)c(Cl)c1)Nc1ccc(O)cc1 | Non-Toxic | Non-Toxic | Non-Toxic | Non-Toxic | Non-Toxic | – |
| O=C(CNS(=O)(=O)c1ccccc1C(=O)N1CCN(Cc2ccccc2)CC1)Nc1ccc(O)cc1 | – | – | Toxic | – | – | – |
| CNC(=O)c1ccccc1S(=O)(=O)NCC(=O)Nc1ccc(O)cc1 | Non-Toxic | Non-Toxic | Non-Toxic | Non-Toxic | Non-Toxic | Drug metabolism [6]: Metabolite_Notdetected; survival at 48 h [7]: 100%; Drug metabolism [10]: Metabolite_Notdetected; IC50 [11]: > 10 µM; Activity [12]: Non-Toxic; Activity [13]: Active; ED50 [14]: 45.2 µmol/kg; Activity [15]: Non-Toxic; Activity [16]: Non-Toxic; Activity [17]: Non-Toxic; IC50 [18]: > 10 µM; Activity [19]: Non-Toxic; ED50 [20]: 198 µmol/kg; Activity [21]: Non-Toxic |
| CN(C)C(=O)c1ccccc1S(=O)(=O)NCC(=O)Nc1ccc(O)cc1 | Non-Toxic | Non-Toxic | Toxic | Non-Toxic | Non-Toxic | – |
| CC(C)CNC(=O)c1ccccc1S(=O)(=O)NCC(=O)Nc1ccc(O)cc1 | Non-Toxic | Non-Toxic | Toxic | Non-Toxic | Non-Toxic | – |
| O=C(CNS(=O)(=O)c1ccccc1C(=O)NC1CCCC1)Nc1ccc(O)cc1 | Non-Toxic | Non-Toxic | Toxic | Non-Toxic | Non-Toxic | – |
| CC(=O)Nc1ccc(O)cc1 [ACETAMINOPHEN] | Toxic | Toxic | – | Toxic | Toxic | Drug metabolism [6]: Metabolite_Detected; Activity [22]: Toxic; Drug metabolism [10]: Metabolite_Detected; Activity [12]: Toxic; Activity [13]: Active; ED50 [14]: 68.6 µmol/kg; Activity [15]: Toxic; Activity [16]: Toxic; Activity [17]: Toxic; IC50 [18]: > 10 µM; Activity [19]: Toxic; ED50 [20]: 245 µmol/kg |
| O=C(CNS(=O)(=O)c1ccccc1C(=O)NCCc1ccccc1)Nc1ccc(O)cc1 | – | – | Toxic | – | – | – |
| O=C(CNS(=O)(=O)c1ccccc1C(=O)NCc1ccc([N+](=O)[O-])cc1)Nc1ccc(O)cc1 | Non-Toxic | Non-Toxic | Non-Toxic | Non-Toxic | Non-Toxic | – |
